Active and inactive are the calls of the source. The calls are words filed in the database; no cut-off is given here.
How the values were obtained:
[1] = target: T1, D(2) dopamine receptor (Rattus norvegicus, UniProt P61169); assay: In vitro binding activity against Dopamine receptor D2 from homogenized rat brain, using [3H]spiperone as the radioligand
In short: (§1)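 Rat striatal membranes in 50 mM potassium phosphate buffer (pH 7.4 at 25 °C), pellets homogenized in 1300 volumes. Incubated with 0.5 nM [3H]spiperone (3 mg original tissue) for 10 min at 37 °C, then terminated by rapid vacuum filtration and counted by liquid scintillation. Nonspecific binding defined with 10 μM 6,7-ADTN; specific binding 70-80% of total.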

[2] = target: T2, D(1A) dopamine receptor (Rattus norvegicus, UniProt P18901); assay: In vitro binding activity against dopamine D1 receptor from homogenized rat brain, using [3H]SCH-23390 as the radioligand
T2 sequence (P18901 whole entry): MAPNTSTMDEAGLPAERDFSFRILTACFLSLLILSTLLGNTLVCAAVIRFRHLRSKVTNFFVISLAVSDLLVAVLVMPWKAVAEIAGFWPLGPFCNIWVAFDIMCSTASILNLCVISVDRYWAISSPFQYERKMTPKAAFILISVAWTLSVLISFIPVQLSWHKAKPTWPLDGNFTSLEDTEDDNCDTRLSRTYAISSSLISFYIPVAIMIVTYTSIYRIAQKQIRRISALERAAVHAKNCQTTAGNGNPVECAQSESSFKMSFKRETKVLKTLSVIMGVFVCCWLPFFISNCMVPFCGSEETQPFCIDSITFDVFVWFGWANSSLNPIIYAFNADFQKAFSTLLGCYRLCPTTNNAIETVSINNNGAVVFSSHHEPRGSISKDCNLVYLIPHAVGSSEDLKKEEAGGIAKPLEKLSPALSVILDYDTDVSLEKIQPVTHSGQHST
In short: (§2)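 Rat striatal membranes prepared in 50 mM potassium phosphate pH 7.4 and centrifuged at 25000g. Incubated with 0.2 nM [3H]SCH 23390 (1 mg original tissue) for 60 min at 30 °C, then separated by rapid filtration. Specific binding defined with 1 μM cis-(Z)-flupentixol.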

[3] = target: T1, D(2) dopamine receptor; assay: In vitro binding activity against dopamine receptor D2 from homogenized rat brain, using [3H]spiperone as the radioligand; in short: as §1
[4] = target: T2, D(1A) dopamine receptor; assay: In vitro binding activity against Dopamine receptor D1 from homogenized rat brain, using [3H]SCH-23390 as the radioligand; in short: as §2
[5] = target: T3, 5-hydroxytryptamine receptor 1A (Rattus norvegicus, UniProt P19327); assay: In vitro binding activity against 5-hydroxytryptamine 1A receptor from homogenized rat brain, using [3H]-8-OH-DPAT as the radioligand
T3 sequence (P19327 whole entry): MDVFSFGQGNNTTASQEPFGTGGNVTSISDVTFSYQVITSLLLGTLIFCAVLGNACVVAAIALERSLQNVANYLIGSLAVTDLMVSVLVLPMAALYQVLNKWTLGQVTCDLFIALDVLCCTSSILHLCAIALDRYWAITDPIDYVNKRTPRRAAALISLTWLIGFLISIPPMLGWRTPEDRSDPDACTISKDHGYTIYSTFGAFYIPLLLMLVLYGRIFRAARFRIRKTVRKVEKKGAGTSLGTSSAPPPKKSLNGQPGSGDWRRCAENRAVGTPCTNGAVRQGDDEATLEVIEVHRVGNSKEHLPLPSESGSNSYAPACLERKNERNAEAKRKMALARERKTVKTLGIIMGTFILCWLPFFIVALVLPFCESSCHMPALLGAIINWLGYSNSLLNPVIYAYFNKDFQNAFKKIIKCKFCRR
In short: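 Whole rat brain minus brainstem and cerebellum, homogenized in 50 mM Tris pH 8.0 with 120 mM NaCl, 4 mM CaCl2 and 4 mM MgCl2. Membranes preincubated 10 min at 37 °C, then resuspended with 10 μM pargyline. Incubated in triplicate with 1 nM [3H]-8-OH-DPAT (0.1% ascorbic acid) for 15 min at 37 °C, then filtered. Nonspecific binding defined with 10 μM 5-HT. IC50 from semilog linear regression.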

[6] = tested on: Rattus norvegicus; assay: Effect on Dopa accumulation upon subcutaneous administration in the hemispheres of rat brain; I - inactive at highest dose (50 umol/kg); type: functional, organism-based
[7] = tested on: Rattus norvegicus; assay: Effect of compound on 5-Hydroxy transaminase accumulation upon subcutaneous administration in the corpus striatum of rat brain; I - inactive at highest dose (50 umol/kg); type: functional, organism-based
[8] = tested on: Rattus norvegicus; assay: Effect on Dopa accumulation upon subcutaneous administration in the limbic system of rat brain; type: functional; conditions: sc
[9] = tested on: Rattus norvegicus; assay: Effect on Dopa accumulation upon subcutaneous administration in the corpus striatum of rat brain; type: functional; conditions: sc
[10] = tested on: Rattus norvegicus; assay: Effect of compound on 5-Hydroxy transaminase accumulation upon subcutaneous administration in the hemisphere of rat brain; I - inactive at highest dose (50 umol/kg); type: functional, organism-based
[11] = tested on: Rattus norvegicus; assay: Effect of compound on 5-Hydroxy transaminase accumulation upon subcutaneous administration in the limbic system of rat brain; I - inactive at highest dose (50 umol/kg); type: functional, organism-based
[12] = tested on: Rattus norvegicus; assay: Effect on Dopa accumulation upon subcutaneous administration in the hemispheres of rat brain (partial response); type: functional; conditions: sc
[13] = target: T2, D(1A) dopamine receptor; assay: In vitro binding activity against dopamine receptor D1 from homogenized rat brain, using [3H]SCH-23390 as the radioligand.; in short: as §2
[14] = tested on: Rattus norvegicus; assay: Effect on motor activity in rats at a dose of 4 uM/Kg; type: functional
[15] = tested on: Rattus norvegicus; assay: Effect of compound on 5-Hydroxy tryptamine accumulation upon subcutaneous administration in the limbic system of rat brain; type: functional; conditions: sc
[16] = tested on: Rattus norvegicus; assay: Effect of compound on 5-Hydroxy tryptamine accumulation upon subcutaneous administration in the hemisphere of rat brain (partial response); type: functional; conditions: sc
[17] = tested on: Rattus norvegicus; assay: Effect of compound on 5-Hydroxy tryptamine accumulation upon subcutaneous administration in the corpus striatum of rat brain; type: functional; conditions: sc
[18] = tested on: Rattus norvegicus; assay: Effect on motor activity in rats at a dose of 12.5 uM/Kg; type: functional
[19] = tested on: Rattus norvegicus; assay: Effect on Dopa accumulation upon subcutaneous administration in the hemispheres of rat brain; type: functional; conditions: sc
[20] = tested on: Rattus norvegicus; assay: Effect of compound on 5-Hydroxy tryptamine accumulation upon subcutaneous administration in the hemisphere of rat brain; type: functional; conditions: sc
[21] = tested on: Rattus norvegicus; assay: Effect of compound on 5-Hydroxy transaminase accumulation upon subcutaneous administration in the limbic system of rat brain; type: functional; conditions: sc
In short: (§3)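 Male Sprague-Dawley rats (200-300 g) were dosed subcutaneously at 5 mL/kg with neutral-pH solutions. Dose-response curves used four to six dose levels (n = 4) per substance and per brain area, up to 50 μmol/kg. 5-HTP was measured in dissected brain regions by HPLC with electrochemical detection, and ED50 values were derived from the curves.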

[22] = species on record: Rattus norvegicus; assay: […]; type: functional, organism-based; conditions: Striatum
[23] = tested on: Rattus norvegicus; assay: Effect on Dopa accumulation upon subcutaneous administration in the limbic system of rat brain; I - inactive at highest dose (50 umol/kg); type: functional, organism-based
[24] = tested on: Rattus norvegicus; assay: Effect of compound on 5-Hydroxy transaminase accumulation upon subcutaneous administration in the corpus striatum of rat brain; type: functional; conditions: sc
In short: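 Male Sprague-Dawley rats (200-300 g) received the compound subcutaneously at 5 mL/kg in neutral-pH solution, at four to six dose levels up to 50 μmol/kg (n = 4 per dose). 5-HTP in the corpus striatum was measured by HPLC with electrochemical detection. A separate dose-response curve per substance and brain area gave ED50 values.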

[25] = tested on: Rattus norvegicus; assay: Effect of compound on 5-Hydroxy transaminase accumulation upon subcutaneous administration in the hemisphere of rat brain; type: functional; conditions: sc; in short: as §3
[26] = tested on: Rattus norvegicus; assay: Effect on motor activity in rats at a dose of 2 uM/Kg; type: functional

T1 sequence (P61169 whole entry): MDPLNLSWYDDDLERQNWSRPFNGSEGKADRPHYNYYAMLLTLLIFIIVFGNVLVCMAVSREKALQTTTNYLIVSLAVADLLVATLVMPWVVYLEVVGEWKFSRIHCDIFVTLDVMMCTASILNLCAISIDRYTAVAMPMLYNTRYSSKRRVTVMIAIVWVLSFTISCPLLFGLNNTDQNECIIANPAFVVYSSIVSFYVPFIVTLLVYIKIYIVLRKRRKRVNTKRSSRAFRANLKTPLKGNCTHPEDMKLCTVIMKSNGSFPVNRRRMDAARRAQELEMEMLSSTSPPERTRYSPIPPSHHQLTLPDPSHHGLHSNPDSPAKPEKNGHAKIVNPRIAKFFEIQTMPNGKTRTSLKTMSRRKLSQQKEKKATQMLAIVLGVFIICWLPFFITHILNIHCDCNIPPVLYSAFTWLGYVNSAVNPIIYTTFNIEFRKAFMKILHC

Structure (SMILES): CCCN(CCC)C1CCc2cccc(O)c2C1 (racemic) [8-OH-DPAT]
- IC50 [1]: 5.76 µM
- IC50 [2]: > 100 µM

Structure (SMILES): CCN(CC)C(=O)N[C@H]1C[C@@H]2c3cccc4[nH]cc(c34)C[C@H]2N(C)C1 [TERGURIDE]
- IC50 [3]: 0.004 µM
- IC50 [4]: 0.069 µM
- IC50 [5]: 0.025 µM

Structure (SMILES): CCCN(CCC)[C@@H]1CCc2ccc(O)cc2C1
- ED50 [6]: inactive
- ED50 [7]: inactive
- ED50 [8]: 0.0095 µmol/kg
- ED50 [9]: 0.011 µmol/kg
- ED50 [10]: inactive
- ED50 [11]: inactive

Structure (SMILES): CN(C)C1CCc2ccc3[nH]ccc3c2C1 (racemic)
- ED50 [12]: 4 µmol/kg
- IC50 [13]: 19.7 µM
- ED50 [8]: 0.3 µmol/kg
- Motor activity [14]: 90 accumulated counts 30min-1
- ED50 [9]: 0.4 µmol/kg
- ED50 [15]: 0.3 µmol/kg
- ED50 [16]: 0.4 µmol/kg
- ED50 [17]: 0.2 µmol/kg

Structure (SMILES): CN(C)[C@H]1CCc2ccc3[nH]ccc3c2C1
- IC50 [13]: 29.2 µM
- ED50 [8]: 4.2 µmol/kg
- Motor activity [18]: 22 accumulated counts 30min-1
- ED50 [9]: 8 µmol/kg
- ED50 [15]: 3.7 µmol/kg
- ED50 [19]: 10 µmol/kg
- ED50 [20]: 3.7 µmol/kg
- ED50 [17]: 3.7 µmol/kg

Structure (SMILES): CCCN(CCC)[C@H]1CCc2cccc(O)c2C1
- ED50 [6]: inactive
- ED50 [21]: 0.061 µmol/kg
- ED50 [22]: inactive
- ED50 [23]: inactive
- ED50 [24]: 0.065 µmol/kg
- ED50 [25]: 0.077 µmol/kg

Structure (SMILES): CN(C)[C@@H]1CCc2ccc3[nH]ccc3c2C1
- ED50 [12]: 2 µmol/kg
- IC50 [13]: 20.4 µM
- ED50 [8]: 0.3 µmol/kg
- ED50 [9]: 0.4 µmol/kg
- ED50 [15]: 0.4 µmol/kg
- Motor activity [26]: 130 accumulated counts 30min-1
- ED50 [20]: 0.4 µmol/kg
- ED50 [17]: 0.1 µmol/kg

Structure (SMILES): CCCN(CCC)[C@@H]1CCc2cccc(O)c2C1
- ED50 [6]: inactive
- ED50 [21]: 0.036 µmol/kg
- ED50 [22]: inactive
- ED50 [23]: inactive
- ED50 [24]: 0.047 µmol/kg
- ED50 [25]: 0.05 µmol/kg

— ChEMBL document CHEMBL1124652, “Resolved 6,7,8,9-tetrahydro-N,N-dimethyl-3H-benz[e]indol-8-amine: central dopamine and serotonin receptor stimulating properties” (J Med Chem, 1989)
